The record followed here is ChEMBL document CHEMBL5247578, “Effective synthesis of benzimidazoles-imidazo[1,2-a]pyrazine conjugates: A comparative study of mono-and bis-benzimidazoles for antitumor activity” (Eur J Med Chem, 2019).

As usually defined, the inhibition is the change of the read-out against control, counted positive when it falls.

What all share (format): functional
One assay relates to RPMI-8226. The experiment in a line: Antiproliferative activity against human RPMI-8226 cells assessed as cell growth inhibition at 10 uM incubated for 48 hrs by sulforhodamine B assay relative to control. The method in brief: (§1)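 NCI-60 single-dose screen at 10^-5 M. Cells grown in RPMI 1640 with 5% FBS and 2 mM L-glutamine, plated at 5,000–40,000 cells/well, and preincubated 24 h. Drug (DMSO stock) added and incubated 48 h at 37 °C, 5% CO2. Adherent cells fixed with cold TCA, stained with 0.4% SRB in 1% acetic acid, dye solubilized in 10 mM trizma base, A515 read. Percent growth taken against time-zero and untreated control.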
Background: In SRB staining, fixed cells bind dye roughly in proportion to their protein.

For the next assay, the system named is SNB-75. The experiment in a line: Antiproliferative activity against human SNB-75 cells assessed as cell growth inhibition at 10 uM incubated for 48 hrs by sulforhodamine B assay relative to control. The method in brief: as §1
Another assay deals with HOP-92. The experiment in a line: Antiproliferative activity against human HOP-92 cells assessed as cell growth inhibition at 10 uM incubated for 48 hrs by sulforhodamine B assay relative to control. The method in brief:
(§2)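 NCI-60 one-dose prescreen at 10^-5 M. Cells grown in RPMI 1640 with 5% FBS and 2 mM glutamine, preincubated 24 h, then exposed 48 h at 37 °C. Adherent lines TCA-fixed, SRB-stained, A515 read. Growth percent relative to time-zero and control; negative values mean cell kill.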

The subject of a further assay is NCI-H460. The experiment in a line: Antiproliferative activity against human NCI-H460 cells assessed as cell growth inhibition at 10 uM incubated for 48 hrs by sulforhodamine B assay relative to control. The method in brief: as §1
Another assay deals with HOP-62. The experiment in a line: Antiproliferative activity against human HOP-62 cells assessed as cell growth inhibition at 10 uM incubated for 48 hrs by sulforhodamine B assay relative to control. The method in brief: as §2
For another assay, the system named is NCI-H522. As to the kind of experiment: Antiproliferative activity against human NCI-H522 cells assessed as cell growth inhibition at 10 uM incubated for 48 hrs by sulforhodamine B assay relative to control. Put shortly: as §1
The next assay deals with OVCAR-5. As to the kind of experiment: Antiproliferative activity against human OVCAR-5 cells assessed as cell growth inhibition at 10 uM incubated for 48 hrs by sulforhodamine B assay relative to control. Put shortly: as §1
A further assay has as its system SN12C. The experiment in a line: Antiproliferative activity against human SN12C cells assessed as cell growth inhibition at 10 uM incubated for 48 hrs by sulforhodamine B assay relative to control. The method in brief:
as §1

The subject of the next assay is COLO 205. The experiment in a line: Antiproliferative activity against human COLO 205 cells assessed as cell growth inhibition at 10 uM incubated for 48 hrs by sulforhodamine B assay relative to control. Put shortly: (§3)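 Single-dose NCI-60 prescreen at 10^-5 M. Cells in RPMI 1640 with 5% FBS and 2 mM L-glutamine, seeded 5,000–40,000 cells/well with 24 h preincubation, then drug exposure for 48 h at 37 °C under 5% CO2. Growth read by SRB staining of TCA-fixed cells at 515 nm against time-zero and untreated controls. Negative growth values denote cell kill.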

A further assay concerns PC-3. As to the kind of experiment: Antiproliferative activity against human PC-3 cells assessed as cell growth inhibition at 10 uM incubated for 48 hrs by sulforhodamine B assay relative to control. The method in brief: as §1
Another assay relates to SK-MEL-5. As to the kind of experiment: Antiproliferative activity against human SK-MEL-5 cells assessed as cell growth inhibition at 10 uM incubated for 48 hrs by sulforhodamine B assay relative to control. The method in brief: as §1
The subject of the next assay is OVCAR-4. As to the kind of experiment: Antiproliferative activity against human OVCAR-4 cells assessed as cell growth inhibition at 10 uM incubated for 48 hrs by sulforhodamine B assay relative to control. Put shortly: as §1
In another assay the test system is CCRF-CEM. The experiment in a line: Antiproliferative activity against human CCRF-CEM cells assessed as cell growth inhibition at 10 uM incubated for 48 hrs by sulforhodamine B assay relative to control. The method in brief:
as §3

In a further assay the test system is CAKI-1. The experiment in a line: Antiproliferative activity against human CAKI-1 cells assessed as cell growth inhibition at 10 uM incubated for 48 hrs by sulforhodamine B assay relative to control. Put shortly: as §3
In the next assay the test system is NCI-H23. As to the kind of experiment: Antiproliferative activity against human NCI-H23 cells assessed as cell growth inhibition at 10 uM incubated for 48 hrs by sulforhodamine B assay relative to control. Put shortly:
as §1

Another assay concerns IGROV-1. As to the kind of experiment: Antiproliferative activity against human IGROV-1 cells assessed as cell growth inhibition at 10 uM incubated for 48 hrs by sulforhodamine B assay relative to control. Put shortly:
as §1

For another assay, the system named is T47D. As to the kind of experiment: Antiproliferative activity against human T47D cells assessed as cell growth inhibition at 10 uM incubated for 48 hrs by sulforhodamine B assay relative to control. Put shortly:
as §1

The next assay deals with KM12. The experiment in a line: Antiproliferative activity against human KM12 cells assessed as cell growth inhibition at 10 uM incubated for 48 hrs by sulforhodamine B assay relative to control. Put shortly: as §1
In another assay the test system is Hs-578T. The experiment in a line: Antiproliferative activity against human Hs-578T cells assessed as cell growth inhibition at 10 uM incubated for 48 hrs by sulforhodamine B assay relative to control. Put shortly:
as §1

A further assay concerns NCI-H226. As to the kind of experiment: Antiproliferative activity against human NCI-H226 cells assessed as cell growth inhibition at 10 uM incubated for 48 hrs by sulforhodamine B assay relative to control. Put shortly: as §1
The next assay has as its system UACC-62. As to the kind of experiment: Antiproliferative activity against human UACC-62 cells assessed as cell growth inhibition at 10 uM incubated for 48 hrs by sulforhodamine B assay relative to control. The method in brief: as §1
The next assay concerns A549. The experiment in a line: Antiproliferative activity against human A549 cells assessed as cell growth inhibition at 10 uM incubated for 48 hrs by sulforhodamine B assay relative to control. Put shortly:
as §3

The test system of another assay is SK-MEL-28. As to the kind of experiment: Antiproliferative activity against human SK-MEL-28 cells assessed as cell growth inhibition at 10 uM incubated for 48 hrs by sulforhodamine B assay relative to control. Put shortly: as §1
The test system of the next assay is K562. As to the kind of experiment: Antiproliferative activity against human K562 cells assessed as cell growth inhibition at 10 uM incubated for 48 hrs by sulforhodamine B assay relative to control. The method in brief:
as §1

The next assay has as its system UACC-257. As to the kind of experiment: Antiproliferative activity against human UACC-257 cells assessed as cell growth inhibition at 10 uM incubated for 48 hrs by sulforhodamine B assay relative to control. The method in brief: as §1
In the next assay the test system is SK-OV-3. As to the kind of experiment: Antiproliferative activity against human SK-OV-3 cells assessed as cell growth inhibition at 10 uM incubated for 48 hrs by sulforhodamine B assay relative to control. The method in brief: as §1
In another assay the test system is SW-620. As to the kind of experiment: Antiproliferative activity against human SW620 cells assessed as cell growth inhibition at 10 uM incubated for 48 hrs by sulforhodamine B assay relative to control. Put shortly:
as §1

A further assay deals with HCC 2998. The experiment in a line: Antiproliferative activity against human HCC 2998 cells assessed as cell growth inhibition at 10 uM incubated for 48 hrs by sulforhodamine B assay relative to control. The method in brief:
as §2

Another assay deals with TK-10. As to the kind of experiment: Antiproliferative activity against human TK-10 cells assessed as cell growth inhibition at 10 uM incubated for 48 hrs by sulforhodamine B assay relative to control. Put shortly: as §1

Each structure is given as a SMILES string.

`Cc1cccc(-c2cn3ccnc3c(-c3ccc4ncn(Cc5ccccc5)c4c3)n2)c1`: the inhibition at 10 µM worked out at 37.5% in the assay with RPMI-8226; 21.7% in the assay with SNB-75; 28.7% in the assay on HOP-92; 10.1% with NCI-H460; 9.68% with HOP-62; 28.4% in the assay on NCI-H522. The inhibition at 10 µM in the assay on OVCAR-5 was 6.64%; in the assay with SN12C, 4.72%; with COLO 205, 11.3%; in the assay on PC-3, 24.8%; with SK-MEL-5, 10.1%; in the assay with OVCAR-4 it was 19.3%. Besides, the inhibition at 10 µM came out at 21.1% with CCRF-CEM; 24.8% in the assay on CAKI-1; 9.09% with NCI-H23; 9.51% in the assay with IGROV-1; 86% in the assay with T47D; 22.1% with KM12. In addition, the inhibition at 10 µM in the assay with Hs-578T was determined as 8.47%; in the assay on NCI-H226 it was 1.18%; with UACC-62, 2.46%; with A549, 14.9%.

With `Clc1ccc(-c2cn3ccnc3c(-c3ccc4ncn(C5CCCCC5)c4c3)n2)cc1`, the inhibition at 10 µM with RPMI-8226 amounted to 19%; with SNB-75 it was 31.1%; in the assay on HOP-92, 30.5%; in the assay with NCI-H460, 4.14%; in the assay with NCI-H522, 19.8%; in the assay on OVCAR-5 it was 0.84%. In addition, the inhibition at 10 µM in the assay on SK-MEL-28 worked out at 12.1%; in the assay with SN12C, 13.5%; with K562, 44.5%; with PC-3, 24.6%; in the assay with SK-MEL-5, 12.4%; with OVCAR-4 it was 4.57%. Further, the inhibition at 10 µM in the assay with CCRF-CEM was found to be 11.4%; in the assay on UACC-257, 5.44%; in the assay on NCI-H23, 4.11%; with IGROV-1 it was 7.84%; in the assay with T47D it was 27.6%; with KM12, 10.6%. Further, the inhibition at 10 µM in the assay with SK-OV-3 turned out to be 6.14%; with Hs-578T, 6.35%; with NCI-H226, 19.4%; in the assay with UACC-62, 30.5%; with SW-620, 14%; in the assay with A549 it was 11.6%.

As for `Brc1ccc(-c2cn3ccnc3c(-c3ccc4ncn(C5CCCCC5)c4c3)n2)cc1`, the inhibition at 10 µM in the assay on RPMI-8226 is 32%; with SNB-75 it was 34.5%; in the assay with HOP-92 it was 34.1%; in the assay with NCI-H460 it was 13.2%; in the assay with NCI-H522, 35.5%; with OVCAR-5 it was 8.95%. The inhibition at 10 µM in the assay with SK-MEL-28 came to 28.3%; in the assay on SN12C, 18.4%; in the assay on K562, 59%; in the assay on PC-3 it was 42.4%; with SK-MEL-5, 23.6%; in the assay with OVCAR-4, 10.5%. Further, the inhibition at 10 µM in the assay on UACC-257 stood at 7.3%; with NCI-H23 it was 8.38%; in the assay on IGROV-1, 9.4%; with T47D, 55%; in the assay with KM12, 23.3%; in the assay on SK-OV-3, 6.44%. Besides, the inhibition at 10 µM was 24.5% in the assay on Hs-578T; 23.3% in the assay with NCI-H226; 46.9% in the assay with UACC-62; 21.9% in the assay with SW-620; 15.3% with A549.

On to `c1ccc2c(-c3cn4ccnc4c(-c4ccc5ncn(C6CCCCC6)c5c4)n3)cccc2c1`, for which the inhibition at 10 µM in the assay with RPMI-8226 came out at 22.9%; with SNB-75, 16.5%; in the assay on NCI-H460 it was 3.61%; in the assay on HOP-62, 19.6%; with NCI-H522, 19.3%; with HCC 2998, 2.23%. Further, the inhibition at 10 µM in the assay with SN12C turned out to be 11.7%; in the assay with K562, 30.9%; in the assay with PC-3, 36.5%; with SK-MEL-5, 4.06%; in the assay on OVCAR-4 it was 19.7%; in the assay on CCRF-CEM, 17.5%. Also, the inhibition at 10 µM was found to be 25.1% with CAKI-1; 4.32% in the assay on NCI-H23; 41.3% with T47D; 11.1% in the assay on KM12; 3.62% in the assay on Hs-578T; 9.45% in the assay with NCI-H226. The inhibition at 10 µM with UACC-62 is 16.7%; with SW-620, 5.34%.

With `O=Cc1ccc(-c2cn3ccnc3c(-c3ccc4ncn(Cc5ccccc5)c4c3)n2)cc1`, the inhibition at 10 µM in the assay with RPMI-8226 stood at 82.5%; with SNB-75, 21.4%; in the assay on HOP-92, 43%; with NCI-H460 it was 37.8%; in the assay with HOP-62 it was 23.8%; with NCI-H522, 25.2%. In addition, the inhibition at 10 µM with SK-MEL-28 is 7.54%; in the assay with SN12C, 20.7%; in the assay on PC-3, 19%; in the assay with TK-10, 0.75%; in the assay with SK-MEL-5, 56.5%; with OVCAR-4, 16.9%. For the same compound, the inhibition at 10 µM in the assay on CCRF-CEM is 77.9%; with CAKI-1, 36.5%; in the assay on NCI-H23 it was 54.5%; in the assay with IGROV-1 it was 21.3%; with T47D, 98%; with KM12, 3.69%. Further, the inhibition at 10 µM in the assay on SK-OV-3 amounted to 5.11%; in the assay on Hs-578T, 45.5%; with NCI-H226, 0.53%; in the assay with UACC-62, 37.1%; in the assay with SW-620 it was 4.21%.
